Assay outcomes: PubChem BioAssay, Sanford-Burnham Center for Chemical Genomics
APJ ag = agonists of human apelin receptor APJ, primary screen, CHO-K1 cells, PathHunter beta-arrestin, luminescence; P35414; 0% DMSO wells, 100% apelin; activation, % at 20 µM; hit rate 0.11% among 330,000; AID 2520, 2010;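 active = activation more than six SD over the plate average, tested at 20 µM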
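Assay system: CHO-K1 APJ beta-arrestin complementation cell line / Compound: single test compound dose, 20 µM final, 1% DMSO / Times: overnight seeding, 90 min compound at 25 °C, 1 h detection / Technique: beta-gal luminescence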
APJ antagonist = antagonists of human apelin receptor APJ, primary screen, CHO-K1 cells, beta-arrestin complementation, luminescence. P35414. AID 2521, 2010. inhibition, % at 20 µM. hit rate 0.32% among 330,000;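 active = inhibition above about 40% at 20 µM, limit read from the data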;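 also: cells challenged with 10 nM apelin-13 agonist together with compound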
TAG inh = inhibitors of triacylglycerol accumulation, primary screen, cell-based, uHTS, fluorescence, H9c2 | inhibition, % at 12.5 µM | H9c2 cells, Nile Red lipid (TAG) fluorescence; cells loaded with 200 µM oleic acid | hit rate 0.66% among 230,000;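 active = pattern-corrected inhibition of lipid staining of at least 50% with the nuclear-stain viability signal not falling by more than 50%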
CCR6 antag = CCR6 receptor antagonists, primary screen, cell-based, CHO-K1, luminescence, beta-arrestin, uHTS. hit rate 0.49% among 340,000. inhibition, % at 20 µM. C-C chemokine receptor type 6 (Homo sapiens), P51684. CHO-K1 CCR6 PathHunter beta-arrestin, CCL20-stimulated. AID 493098, 2011;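 active = compounds whose inhibition of the agonist-driven luminescence signal at 20 µM reaches about 50%, limit read from the data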;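 also: cells stimulated with CCL20 at 14 nM final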
Target sequence (P51684 whole entry, looked up): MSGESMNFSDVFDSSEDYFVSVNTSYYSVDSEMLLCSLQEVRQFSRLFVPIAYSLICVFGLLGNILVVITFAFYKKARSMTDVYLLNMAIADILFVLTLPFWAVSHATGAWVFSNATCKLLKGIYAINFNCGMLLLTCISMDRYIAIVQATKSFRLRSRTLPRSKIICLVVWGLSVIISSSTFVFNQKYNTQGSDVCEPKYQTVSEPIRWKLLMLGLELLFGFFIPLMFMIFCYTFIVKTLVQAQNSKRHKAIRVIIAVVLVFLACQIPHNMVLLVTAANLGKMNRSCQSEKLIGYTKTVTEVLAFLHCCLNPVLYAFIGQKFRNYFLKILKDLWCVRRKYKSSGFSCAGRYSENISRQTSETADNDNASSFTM
CXCR6 block = CXCR6 receptor inhibitors, primary screen, cell-based, beta-arrestin, luminescence, CHO-K1 PathHunter, 1536-well. C-X-C chemokine receptor type 6 (Homo sapiens), O00574. inhibition, % at 20 µM. hit rate 0.36% among 360,000. AID 602244, 2012; in the data active = inhibition above about 34%, passing the limit was not always enough;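 also: antagonist mode with CXCL16 agonist at 10 nM final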
EBI2 block = EBI2 receptor antagonists, beta-arrestin recruitment, primary screen, cell-based, luminescence, 7a,25-OHC stimulation, uHTS; G-protein coupled receptor 183 (Homo sapiens), P32249; 7a,25-OHC stimulated; inhibition, % at 5 µM; hit rate 0.81% among 360,000; AID 651636, 2012; in the data active = inhibition above about 38%;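 also: enzyme fragment complementation signal reports receptor beta-arrestin coupling in cells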
TAG conf = triacylglycerol accumulation inhibitors, retest, confirmation, cell-based, single concentration, Nile Red fluorescence, H9c2. shares compounds with TAG inh. H9c2 lipid accumulation; cells loaded with 200 µM oleic acid. inhibition, % at 12.5 µM. hit rate 71% among 990. AID 651629, 2012;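 active = mean inhibition across replicates of 40% or more; inactive = mean inhibition below 40%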
Large screens that a line does not name were inactive (follow-up assays come after a bar, where shown). The list is not random: actives were taken first. Their share in the collection is about 1.9%.

CN(C)c1ncnc2c1ncn2[C@H]1CN(Cc2ccc(F)cc2)C[C@@H](CO)O1	none (no result: APJ ag, APJ antagonist, CCR6 antag)
CCN(CC(=O)Nc1cc(OC)ccc1OC)Cc1nc2ccccc2c(=O)[nH]1	none
CCOC(=O)c1c(C)[nH]c(C(=O)OCC(=O)NCCc2ccc(OCC)c(OCC)c2)c1C	TAG inh 57 | TAG conf 63
Cc1nc(-c2cccc(NC(=O)c3ccc(-n4cccn4)cc3)c2)cs1	none
COc1ccc(CC(=O)NNC(=O)c2ccccc2)cc1OC	none
O=C(Cn1cc[n+](CC(=O)c2ccc(Cl)cc2Cl)c1)c1ccc(Cl)cc1Cl	TAG inh 60 | TAG conf 44
CCCn1c(SCC(=O)N(C)CC(=O)Nc2ccc(C)cc2)n[nH]c1=O	none
C[C@@]12C(=O)Nc3ccc(Br)cc3C(=O)N1[C@H]1c3cc(Cl)ccc3OC[C@@H]1[C@@H]2c1ccccc1	TAG inh 52 | TAG conf 64
O=C(NCC(c1ccc(F)cc1)N1CCOCC1)c1ccc([N+](=O)[O-])o1 (centres undefined)	TAG inh 51 | TAG conf 76
COc1cc(C2=NOC(C(=O)NCc3cccs3)C2)cc(OC)c1OC (centres undefined)	TAG inh 52 | TAG conf 63
CCOc1ccc(N(CC(=O)Nc2ccc(OC)cc2)C2=NC3CS(=O)(=O)CC3S2)cc1 (centres undefined)	none
CCOc1ccc(NC(=O)CN(C)C(=O)c2cc(-c3ccc(OC)cc3)nc3ccccc23)cc1OCC	TAG inh 53 | TAG conf 63
CC(C)(C)c1ccc(Oc2ccc(NC(=O)c3ccccc3C(=O)O)cn2)cc1	TAG inh 62 | TAG conf inactive
COc1ccc(S(=O)(=O)N2CCSC2C)cc1C (centres undefined)	none (no result: TAG inh)
C=CCc1c(C)nc(-c2ccccc2)nc1N/N=C/c1ccncc1	TAG inh 65 | TAG conf inactive
CC(C)(C)c1ccc(-c2csc(NNC3=NCCCCC3)n2)cc1	none (no result: TAG inh)
COc1ccc(S(=O)(=O)N2CCOCC2)cc1NC(=O)c1cc2ccccc2o1	none
N#Cc1ccc(Nc2nc(-c3ccccc3)cs2)cc1	none (no result: APJ ag, APJ antagonist, TAG inh, CCR6 antag)
CCN(CC)CCCN(C(=O)c1cccs1)c1nc(-c2ccc(OC)cc2)cs1	TAG inh 55 | TAG conf 47
O=C(Nc1cccc(NS(=O)(=O)c2ccc(S(=O)(=O)NC3CC3)cc2)c1)c1ccccn1	TAG inh 56 | TAG conf inactive
CCOC(=O)C1CCN(C(=O)C2(NC(=O)Nc3ccccc3Cl)CCCCC2)CC1	TAG inh 70 | TAG conf inactive
Cc1[nH]c2ccccc2c1/C=N/Nc1nc(Nc2ccc(F)cc2)nc(N2CCOCC2)n1	TAG inh 76 | TAG conf 86
Cc1nc(C(=O)Nc2ccccc2Cl)cc2c1[nH]c1ccccc12	TAG inh 75 | TAG conf 55
Cc1csc(SCC(=O)Nc2ccc(C)c(F)c2)n1	none
CCCc1nc2c(C)cc(Br)cn2c1Cc1ccc(C)cc1	none (no result: APJ ag, APJ antagonist, TAG inh, CCR6 antag)
COc1ccc(-c2csc(NC(=S)NC(=O)/C=C/c3ccco3)n2)cc1Br	TAG inh 79 | TAG conf 87
COc1cccc(/C=N/Nc2nc3ccccc3[nH]2)c1OC	none
CS(=O)(=O)N(CC(=O)N1CCCC1)C1CCCCC1	none (no result: APJ ag, APJ antagonist, CCR6 antag)
CCOC(=O)c1[nH]c(C)c(C(=O)Nc2ccccc2C)c1C	TAG inh 54 | TAG conf 59
